Assay results published in ChEMBL document CHEMBL1124514, “Synthesis and antiviral activity of the nucleotide analogue (S)-1-[3-hydroxy-2-(phosphonylmethoxy)propyl]cytosine” (1989).
In brackets after ≈: the same amount, converted by molar mass.

Tests used:
Format in all cases: functional
[1] = organism: Cavia porcellus; experiment: Duration of time of healing period in HSV-1 cutaneous infection in guinea pig at 0.1% HPMPC
[2] = system: Human alphaherpesvirus 1; experiment: Antiviral activity of the compound, determined by plaque-reduction assay against Herpes simplex virus (HSV) type 1, BW5 strain in Vero cells; conditions: Human alphaherpesvirus 1, Vero; read-out: ID50 (the source's name)
How it was run: (§1)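 Plaque reduction: confluent monolayers (Vero for HSV, MRC-5 for HCMV) infected with 30-50 PFU in PBS, 1 h adsorption, then compound dilutions in EMEM with 10% fetal bovine serum; 48 h at 37 °C, 5% CO2; fixed, Carbol fuchsin stained, plaques counted. ID50 = concentration reducing plaque number by 50% versus virus control.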

[3] = organism: Cavia porcellus; experiment: Total score of lesion formation in HSV-1 cutaneous infection in guinea pig at 5% HPMPC
[4] = organism: Cavia porcellus; experiment: Total score of lesion formation in HSV-1 cutaneous infection in guinea pig at 0.1% HPMPC
[5] = organism: Cavia porcellus; experiment: Duration of time of lesion formation in HSV-1 cutaneous infection in guinea pig at 1% HPMPC
[6] = organism: Cavia porcellus; experiment: Total score of healing period in HSV-1 cutaneous infection in guinea pig at 5% HPMPC
[7] = system: Mus musculus; experiment: Mean survival time of mice was determined after intraperitoneal administration of compound at 100 mg/kg per day in experiment 1
How it was run: (§2)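 Female Swiss mice (16–18 g) infected ip with (2-6) × 10^2 PFU HSV 1 HL-34, randomized into groups of 10. Ip dosing started 3 h postinfection, twice daily for 5 consecutive days; vehicle 0.2% carboxymethylcellulose with 0.2% Tween 80 in water. Mortality followed 21 days; survival by Fisher's exact test, mean survival time by Gehan-Wilcoxon.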

[8] = organism: Cavia porcellus; experiment: Total score of lesion formation in HSV-1 cutaneous infection in guinea pig at 1% HPMPC
[9] = system: Mus musculus; experiment: Mean survival time of mice was determined after intraperitoneal administration of compound at 0.1 mg/kg per day in experiment 2; how it was run: as §2
[10] = system: Mus musculus; experiment: Percentage survival of mice after intraperitoneal administration of compound at 100 mg/kg per day in experiment 1; survival/ tested =10/10; conditions: ip; how it was run: as §2
[11] = system: Mus musculus; experiment: Mean survival time of mice was determined after intraperitoneal administration of compound at 200 mg/kg per day in experiment 1; how it was run: as §2
[12] = organism: Cavia porcellus; experiment: Mean of severity score obtained from five different individuals at 0.1% HPMPC
[13] = system: Mus musculus; experiment: Percentage survival of mice after intraperitoneal administration of compound at 0.1 mg/kg per day in experiment 2; survival/ tested =5/10; conditions: ip; how it was run: as §2
[14] = system: Mus musculus; experiment: Mean survival time of mice was determined after intraperitoneal administration of compound at 10 mg/kg per day in experiment 2; how it was run: as §2
[15] = system: Mus musculus; experiment: Percentage survival of mice after intraperitoneal administration of compound at 10 mg/kg per day in experiment 1; survival/ tested =10/10; conditions: ip; how it was run: as §2
[16] = organism: Cavia porcellus; experiment: Duration of time of lesion formation in HSV-1 cutaneous infection in guinea pig at 0.1% HPMPC
[17] = system: Mus musculus; experiment: Mean survival time of mice was determined after intraperitoneal administration of compound at 1 mg/kg per day in experiment 2; how it was run: as §2
[18] = system: Mus musculus; experiment: Mean survival time of mice was determined after intraperitoneal administration of compound at 10 mg/kg per day in experiment 1; how it was run: as §2
[19] = system: Human alphaherpesvirus 2; experiment: Antiviral activity determined by plaque-reduction assay against Herpes simplex virus type 2, G strain in Vero cells; conditions: Human alphaherpesvirus 2, Vero; read-out: ID50 (the source's name); how it was run: as §1
[20] = organism: Cavia porcellus; experiment: Total score of healing period in HSV-1 cutaneous infection in guinea pig at 0.1% HPMPC
[21] = system: Mus musculus; experiment: Percentage survival of mice after intraperitoneal administration of compound at 1 mg/kg per day in experiment 2; survival/ tested =9/10; conditions: ip; how it was run: as §2
[22] = system: Human betaherpesvirus 5; experiment: Antiviral activity determined by plaque-reduction assay against Human cytomegalovirus, AD-169 strain in MRC-5 cells; conditions: Human betaherpesvirus 5, MRC5; read-out: ID50 (the source's name); how it was run: as §1
[23] = organism: Cavia porcellus; experiment: Duration of time of lesion formation in HSV-1 cutaneous infection in guinea pig at 5% HPMPC
[24] = organism: Cavia porcellus; experiment: Total score of healing period in HSV-1 cutaneous infection in guinea pig 1%HPMPC
[25] = organism: Cavia porcellus; experiment: Mean of severity score obtained from five different individuals at 5% HPMPC
[26] = system: Mus musculus; experiment: Percentage survival of mice after intraperitoneal administration of compound at 10 mg/kg per day in experiment 2; survival/ tested =10/10; conditions: ip; how it was run: as §2
[27] = system: Human alphaherpesvirus 1; experiment: Antiviral activity of the compound, determined by plaque-reduction assay against thymidine kinase deficient Herpes simplex virus type 1, Z826 strain in Vero cells; conditions: Human alphaherpesvirus 1, Vero; read-out: ID50 (the source's name); how it was run: as §1
[28] = organism: Cavia porcellus; experiment: Duration of time of healing period in HSV-1 cutaneous infection in guinea pig at 5% HPMPC
[29] = system: Mus musculus; experiment: Percentage survival of mice after intraperitoneal administration of compound at 200 mg/kg per day in experiment 1; survival/ tested =10/10; conditions: ip; how it was run: as §2
[30] = organism: Cavia porcellus; experiment: Duration of time of healing period in HSV-1 cutaneous infection in guinea pig at 1% HPMPC
[31] = organism: Cavia porcellus; experiment: Mean of severity score obtained from five different individuals at 1% HPMPC
[32] = system: Mus musculus; experiment: Percentage survival of mice after intraperitoneal administration of compound at 200 mg/kg per day in experiment 2; survival/ tested =7/9; conditions: ip; how it was run: as §2
[33] = system: Human alphaherpesvirus 1; experiment: In vitro antiviral activity of the compound, determined by plaque-reduction assay against Herpes simplex virus (HSV) type 1, BW5 strain in Vero cells; conditions: Human alphaherpesvirus 1, Vero; read-out: ID50 (the source's name); how it was run: as §1
[34] = organism: Cavia porcellus; experiment: Duration of time of lesion formation in HSV-1 cutaneous infection in guinea pig at 5%ACV
[35] = organism: Cavia porcellus; experiment: Total score of lesion formation in HSV-1 cutaneous infection in guinea pig at 5% ACV
[36] = organism: Cavia porcellus; experiment: Total score of healing period in HSV-1 cutaneous infection in guinea pig at 5% ACV
[37] = system: Human alphaherpesvirus 1; experiment: In vitro antiviral activity of the compound, determined by plaque-reduction assay against thymidine kinase deficient Herpes simplex virus type 1, Z826 strain in Vero cells; conditions: Human alphaherpesvirus 1, Vero; read-out: ID50 (the source's name); how it was run: as §1
[38] = system: Human alphaherpesvirus 2; experiment: In vitro antiviral activity determined by plaque-reduction assay against Herpes simplex virus type 2, G strain in Vero cells; conditions: Human alphaherpesvirus 2, Vero; read-out: ID50 (the source's name); how it was run: as §1
[39] = organism: Cavia porcellus; experiment: Mean of severity score obtained from five different individuals at 5% ACV
[40] = organism: Cavia porcellus; experiment: Duration of time of healing period in HSV-1 cutaneous infection in guinea pig at 5%ACV
[41] = system: Mus musculus; experiment: Percentage survival of mice after intraperitoneal administration of compound at 200 mg/kg per day in experiment 1; survival/ tested =3/4; conditions: ip
[42] = system: Mus musculus; experiment: Percentage survival of mice after intraperitoneal administration of compound at 50 mg/kg per day in experiment 1; survival/ tested =5/10; conditions: ip; how it was run: as §2
[43] = system: Mus musculus; experiment: Percentage survival of mice after intraperitoneal administration of compound at 100 mg/kg per day in experiment 1; survival/ tested =7/10; conditions: ip; how it was run: as §2

Nc1ccn(C[C@@H](CO)OCP(=O)(O)O)c(=O)n1.O.O [CIDOFOVIR] showed a Duration time [1] of 4.4, an IC50 [2] of 5.4 µg/mL and a Total score [3] of 3. For the same molecule, the Total score [4] was 8.2, the Duration time [5] was 3.8 and the Total score [6] was 85.4. For the same molecule, the Mean survival time [7] was 21 days, the Total score [8] was 7 and the Mean survival time [9] was 14.9 days. For the same molecule, the survival at 100 mg/kg/day [10] was 100%, the Mean survival time [11] was 21 days and the Severity mean [12] was 1.4. It also gave a survival at 0.1 mg/kg/day [13] of 50%, a Mean survival time [14] of 21 days and a survival at 10 mg/kg/day [15] of 100%. The Duration time [16] was 3.8, the Mean survival time [17] was 19.7 days and the Mean survival time [18] was 21 days. The IC50 [19] was 2.3 µg/mL, the Total score [20] was 72.8 and the survival at 1 mg/kg/day [21] was 90%. The IC50 [22] was 0.22 µg/mL, the Duration time [23] was 2.2 and the Total score [24] was 75. For the same molecule, the Severity mean [25] was 0.8, the survival at 10 mg/kg/day [26] was 100% and the IC50 [27] was 0.7 µg/mL. It also gave a Duration time [28] of 4.2, a survival at 200 mg/kg/day [29] of 100% and a Duration time [30] of 3.8. For the same molecule, the Severity mean [31] was 1.

With Nc1nc2c(ncn2COC(CO)CO)c(=O)[nH]1 [GANCICLOVIR] the IC50 [2] was 0.23 µg/mL (≈ 0.901 µM), the IC50 [19] was 0.94 µg/mL (≈ 3.68 µM) and the IC50 [22] was 1.8 µg/mL (≈ 7.05 µM). For the same molecule, the IC50 [27] was > 10 µg/mL.

Nc1nc2c(ncn2COCCO)c(=O)[nH]1 [ACYCLOVIR] was tested, and the survival at 200 mg/kg/day [32] was 78%, the IC50 [33] was 0.5 µg/mL (≈ 2.22 µM) and the Duration time [34] was 5.4. For the same molecule, the Total score [35] was 14, the Total score [36] was 60.4 and the IC50 [37] was 4.3 µg/mL (≈ 19.1 µM). For the same molecule, the IC50 [38] was 0.3 µg/mL (≈ 1.33 µM), the Severity mean [39] was 2.4 and the Duration time [40] was 4.2. For the same molecule, the survival at 200 mg/kg/day [41] was 75%, the survival at 50 mg/kg/day [42] was 50% and the survival at 100 mg/kg/day [43] was 70%.

Nc1ncnc2c1ncn2C[C@@H](CO)OCP(=O)(O)O showed an IC50 [2] of 9.3 µg/mL (≈ 30.7 µM), an IC50 [19] of 25.2 µg/mL (≈ 83.1 µM) and an IC50 [22] of 0.27 µg/mL (≈ 0.89 µM). It also gave an IC50 [27] of 3.2 µg/mL (≈ 10.6 µM).

In the case of Nc1ccn(CCOCP(=O)(O)O)c(=O)n1, the IC50 [2] is reported as > 100 µg/mL, the IC50 [19] is reported as > 100 µg/mL and the IC50 [22] is reported as > 2.7 µg/mL.
